Here are results for 3 molecules from ChEMBL document CHEMBL2021903, “3-Deoxy-3,4-dehydro analogs of XM462. Preparation and activity on sphingolipid metabolism and cell fate” (Bioorg Med Chem, 2012).

Activity calls are given as the source filed them. The rule behind the calls is not given here.

Experiment [1] deals with T1, Acid ceramidase (Homo sapiens) (UniProt Q13510).
T1 sequence (whole entry): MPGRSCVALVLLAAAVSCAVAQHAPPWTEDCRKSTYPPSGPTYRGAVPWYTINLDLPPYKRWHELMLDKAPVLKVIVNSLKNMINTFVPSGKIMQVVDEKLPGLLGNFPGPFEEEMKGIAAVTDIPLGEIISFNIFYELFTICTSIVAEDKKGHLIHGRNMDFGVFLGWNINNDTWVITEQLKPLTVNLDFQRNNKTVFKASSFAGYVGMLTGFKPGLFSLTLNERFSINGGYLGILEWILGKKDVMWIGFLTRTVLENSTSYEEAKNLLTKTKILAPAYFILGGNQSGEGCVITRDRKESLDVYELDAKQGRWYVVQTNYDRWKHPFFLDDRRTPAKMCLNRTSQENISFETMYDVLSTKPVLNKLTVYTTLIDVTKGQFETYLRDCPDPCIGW
The experiment is described as follows: Inhibition of aCDase in Moh.pAS AcCer10X cells using RBM14C16 as substrate at 16 uM after 1 hr by HPLC-FD analysis. The experiment is classed as cell-based.

Experiment [2] concerns the target T1, Acid ceramidase (Homo sapiens). The experiment is described as follows: Inhibition of aCDase using RBM14C16 as substrate at 16 uM after 1 hr by HPLC-FD analysis.
A further experiment relates to HCT-116. The experiment is described as follows: Induction of apoptosis in human HCT116 cells at 30 uM after 14 hrs by Annexin V-propidium iodide staining based flow cytometry. In kind it is functional, cell-based. In short, it runs like this:
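HCT116 (clone 40–16) in low-glucose DMEM with 10% FBS and 1% penicillin–streptomycin, seeded 2.5×10⁵ cells/mL. After 24 h, medium replaced with compound-containing medium; ethanol vehicle to controls. After incubation, cells PBS-washed, trypsinized, stained with Annexin V and propidium iodide, analysed by flow cytometry. Mean ± SD, 3 experiments in triplicate.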
Background: A flow cytometer gives signals particle by particle.

The inhibition is the drop in the measured response relative to a control, in per cent. A higher inhibition goes with a response far below the control.

As to `CCCCCCCCCCCCC/C=C/[C@@H](O)[C@H](CO)NC(=O)C(C)(C)C`, the inhibition in experiment [1] and in experiment [2] was 50% in each case. As to `CCCCCCCCCCCCC/C=C/[C@@H](O)[C@H](CO)NC(=O)CCCCCCC`, the outcome in the experiment with HCT-116 was Active. For `CCCCCCCCCCCCCCC[C@@H](O)[C@H](CO)NC(=O)C(C)(C)C`, the inhibition in experiment [1] and in experiment [2] was 50% in each case.
